Reference: ChEMBL document CHEMBL2062481 (J Med Chem, 2012)

How the values were obtained:
[1] = 1-octanol-phosphate buffer distribution coefficient, log D of the compound at 1 uM after 2 hrs by shake flask method at pH 7.4; format: physicochemical
In short: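 Phosphate buffer (0.1 M, pH 7.4) and 1-octanol were mutually pre-saturated. Analyte at 1 μM in buffer was overlaid with octanol at two volume ratios chosen by lipophilicity class, three wells per ratio. Plates were shaken 2 h at 25 °C and centrifuged, and the aqueous phase was quantified by LC-MS. Results were accepted if the two ratio means agreed within 0.1 unit.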

[2] = AUC (0 to 24 hrs) in C3H/HeN mouse plasma at 25 mg/kg, iv administered as single dose; format: ADME, organism-based; set-up: time < 24 hr, dose 25 mg/kg, route intravenous
In short: (§1)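 Female C3H/HeN mice (19–25 g) received a single tail-vein iv dose in 100 μL PBS. Blood and urine (10 μL) were sampled at 6 and 30 min and at 1, 2, 4, 6 and 8 h. Samples were methanol-precipitated, centrifuged and quantified by LC-MS. n = 4.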

[3] = AUC (0 to 24 hrs) in C3H/HeN mouse urine at 25 mg/kg, iv administered as single dose; format: ADME, organism-based; set-up: time < 24 hr, dose 25 mg/kg, route intravenous; in short: as §1
[4] = AUC (0 to 24 hrs) in C3H/HeN mouse plasma at 5 mg/kg, iv administered as single dose; format: ADME, organism-based; set-up: time < 24 hr, dose 5 mg/kg, route intravenous; in short: as §1
[5] = AUC (0 to 24 hrs) in C3H/HeN mouse plasma at 1 mg/kg, iv administered as single dose; format: ADME, organism-based; set-up: time < 24 hr, dose 1 mg/kg, route intravenous; in short: as §1
[6] = AUC (0 to 24 hrs) in C3H/HeN mouse urine at 1 mg/kg, iv administered as single dose; format: ADME, organism-based; set-up: time < 24 hr, dose 1 mg/kg, route intravenous; in short: as §1
[7] = AUC (0 to 24 hrs) in C3H/HeN mouse plasma at 0.05 mg/kg, iv administered as single dose; format: ADME, organism-based; set-up: time < 24 hr, dose 0.05 mg/kg, route intravenous; in short: as §1
[8] = AUC (0 to 24 hrs) in C3H/HeN mouse urine at 0.05 mg/kg, iv administered as single dose; format: ADME, organism-based; set-up: time < 24 hr, dose 0.05 mg/kg, route intravenous; in short: as §1

Row | SMILES | logD at 2 h, 1 µM [1] | also measured
1 | O=C(O)c1ccc(-c2ccc(O[C@H]3O[C@H](CO)[C@@H](O)[C@H](O)[C@@H]3O)c(Cl)c2)cc1 | -0.8 | –
2 | OC[C@H]1O[C@H](Oc2ccc(-n3ccc4ccccc43)cc2Cl)[C@@H](O)[C@@H](O)[C@@H]1O | 1.8 | AUC(0-t) at 24 h [2]: 8200 ng·h/mL; AUC(0-t) at 24 h [3]: 19300 ng·h/mL
3 | O=[N+]([O-])c1ccc2c(ccn2-c2ccc(O[C@H]3O[C@H](CO)[C@@H](O)[C@H](O)[C@@H]3O)c(Cl)c2)c1 | 1.8 | AUC(0-t) at 24 h [4]: 2300 ng·h/mL
4 | COc1ccc2c(ccn2-c2ccc(O[C@H]3O[C@H](CO)[C@@H](O)[C@H](O)[C@@H]3O)c(Cl)c2)c1 | 3 | –
5 | OC[C@H]1O[C@H](Oc2ccc(-n3ccc4c(OCc5ccccc5)cccc43)cc2Cl)[C@@H](O)[C@@H](O)[C@@H]1O | 2.7 | –
6 | OC[C@H]1O[C@H](Oc2ccc(-n3ccc4ccccc43)cc2F)[C@@H](O)[C@@H](O)[C@@H]1O | 2.4 | –
7 | O=[N+]([O-])c1ccc2c(ccn2-c2ccc(O[C@H]3O[C@H](CO)[C@@H](O)[C@H](O)[C@@H]3O)c(F)c2)c1 | 1.9 | –
8 | COC(=O)c1ccc2c(ccn2-c2ccc(O[C@H]3O[C@H](CO)[C@@H](O)[C@H](O)[C@@H]3O)c(Cl)c2)c1 | 2.8 | –
9 | O=C(O)c1ccc2c(ccn2-c2ccc(O[C@H]3O[C@H](CO)[C@@H](O)[C@H](O)[C@@H]3O)c(Cl)c2)c1 | 1.1 | –
10 | CS(=O)(=O)Nc1ccc2c(ccn2-c2ccc(O[C@H]3O[C@H](CO)[C@@H](O)[C@H](O)[C@@H]3O)c(Cl)c2)c1 | 1.8 | –
11 | OC[C@H]1O[C@H](Oc2ccc(-n3ccc4cc(Cl)cnc43)cc2Cl)[C@@H](O)[C@@H](O)[C@@H]1O | 3.4 | –
12 | N#Cc1cnc2c(ccn2-c2ccc(O[C@H]3O[C@H](CO)[C@@H](O)[C@H](O)[C@@H]3O)c(Cl)c2)c1 | 1.6 | –
13 | O=[N+]([O-])c1ccc2c(c1)CCN2c1ccc(O[C@H]2O[C@H](CO)[C@@H](O)[C@H](O)[C@@H]2O)cc1 | 1.9 | AUC(0-t) at 24 h [5]: 2200 ng·h/mL; AUC(0-t) at 24 h [6]: 586000 ng·h/mL
14 | OC[C@H]1O[C@H](Oc2ccc(N3CCc4ccccc43)cc2)[C@@H](O)[C@@H](O)[C@@H]1O | 2.3 | –
15 | O=[N+]([O-])c1ccc2c(c1)CCN2c1ccc(O[C@H]2O[C@H](CO)[C@@H](O)[C@H](O)[C@@H]2O)c(Cl)c1 | 1.9 | AUC(0-t) at 24 h [7]: 3500 ng·h/mL; AUC(0-t) at 24 h [8]: 33400 ng·h/mL
16 | OC[C@H]1O[C@H](Oc2ccc(N3CCc4ccccc43)cc2Cl)[C@@H](O)[C@@H](O)[C@@H]1O | 2.8 | –
17 | OC[C@H]1O[C@H](Oc2ccc(-c3cnc4[nH]ccc4c3)cc2Cl)[C@@H](O)[C@@H](O)[C@@H]1O | 3.2 | –
18 | Cn1cnc2cc(-c3ccc(O[C@H]4O[C@H](CO)[C@@H](O)[C@H](O)[C@@H]4O)c(Cl)c3)cnc21 | 1.3 | –
